From PubChem BioAssay
Calb FLC: C. albicans growth inhibition with fluconazole, primary screen, CaCi-2 strain, Alamar Blue fluorescence | C. albicans CaCi-2 (fluconazole-resistant clinical isolate) + fluconazole, 48 h | growth inhibition, % (no concentration beside the values) | AID 1979, 2009 | actives 0.57% (n = 300,000);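 active = growth inhibition above about 58% in most replicates, limit read from the data, passing the limit was not always enough; inconclusive = exactly half the replicates above a set limit; inactive = most replicates below a set limit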;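 also: all wells also contain fluconazole at 8 µg/ml as a sub-toxic cotreatment; 0% = median of DMSO wells and 100% = median of geldanamycin control wells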
PolyA inh: polyadenylation inhibitors in yeast reporter cells, primary screen, luminescence, S. cerevisiae | S. cerevisiae SKY197-pL101 polyadenylation reporter, beta-gal luminescence; efflux-impaired pdr1/pdr3 knockout yeast; score 100 = 6 SD above DMSO | activity score, % at 12 µM | actives 0.02% (n = 300,000) | AID 1875, 2009;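 active = lowest replicate activity score at least 50, where 100 means six control SD above control mean; inconclusive = lowest score under 50 but half or more replicates reach 50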;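 also: yeast exposed to compound for 9 h at 30 °C; higher score means more reporter readthrough which indicates perturbed polyadenylation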
CSC inhib: cancer stem cell viability inhibitors, primary screen, luminescence | actives 1.1% (n = 300,000) | cancer stem cell-like cells viability | inhibition, % at 7.5 µM; in the data active = inhibition above about 75%; inconclusive = no clear call, values can overlap the other calls; tested in HMLE shEcad cells
T cruzi repl: inhibitors of intracellular T. cruzi growth, primary screen, luminescence, NIH3T3 host cells; T. cruzi beta-gal in NIH3T3, 90 h; inhibition, % (test concentration not listed); actives 1.4% (n = 300,000); AID 1885, 2009;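 active = mean inhibition across valid replicates above about 55%, limit read from the data; inconclusive = mean below that limit but half or more replicates reach it; inactive = mean below it, under half of replicates reach it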;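 also: signal also drops with host cell toxicity which is not excluded here; 0% = plate median of DMSO wells and 100% = zero luminescence signal; higher percent means less beta-gal luminescence so fewer parasites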
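System: Mouse NIH/3T3 fibroblasts infected with β-gal-expressing T. cruzi Tulahuen C4 | Quantity: NIH/3T3 cells, 5,000 per well | Reagent: 5000 reporter trypomastigotes per well | Dosing: Compound pinned at 50 nL/well, DMSO | Schedule: 3 h host attachment, then at least 90 h co-culture | Detection: GalScreen luminescence, 60 min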
HIF act: HIF pathway transcriptional activators, primary screen, cell-based, U2OS HRE-luciferase, luminescence; U2OS HRE-luciferase reporter; normalized: DMSO 0%, desferrioxamine 100%; activation, % at 7.5 µM (by protocol); actives 0.32% (n = 300,000); AID 1910, 2009;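 active = mean activation of at least 10% of the iron chelator positive control signal, with at least half of replicates also reaching 10%; inconclusive = mean and replicate majority disagree about reaching 10%; inactive = mean and most replicates under 10%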
Beta cell apopt: inhibitors of cytokine-induced beta cell apoptosis, primary screen, luminescence; INS-1E cytokine-induced death, ATP luminescence, 48 h; percent of positive-control rescue, neutral wells zero; protection from apoptosis, % (no concentration beside the values); actives 0.8% (n = 300,000); AID 435005, 2010;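 active = Every replicate reaches about 75%, or at least half do and their mean reaches it too, limit read from the data; inconclusive = At least half of replicates reach the limit but their mean does not; inactive = Under half of replicates reach the limit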;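 also: 0% = cytokine-treated negative control wells and 100% = positive control rescue; higher means more ATP so stronger rescue from cytokine killing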
* = called active by the depositor; ? = inconclusive; · = no result shown. Hits are enriched below; roughly 3.1% of the tested compounds scored in any of these assays.

SMILES	Calb FLC	PolyA inh	CSC inhib	T cruzi repl	HIF act	Beta cell apopt
CCn1c(C)nc2cc(NC(=O)Nc3cccc(C(C)=O)c3)ccc21	22.5	18.4	-10.9	-6.9	-3.6	-3.2
Cc1ccc(C(=O)N2CCN(S(=O)(=O)N3CCCCC3)CC2)cc1	-3.9	-5.2	-2.4	-12.2	-0.2	-7.1
CCc1ccc(CN(C)C(=O)C2CCC(=O)N(CC3CCCCC3)C2)cc1 (stereo unspecified)	-1.5	-10.9	8.1	11.4	0.3	-4.8
C=CCc1c(C)nc(-c2ccccc2)nc1N/N=C/c1ccncc1	6.3	4.6	-10.2	55.2*	2.6	2.2
CS(=O)(=O)c1ccc(Cl)c(NC(=O)CCCc2nc3ccccc3c(=O)[nH]2)c1	-2.4	7.1	0.7	-3.7	-1.2	·
Cc1cccc(CN2CCC(Oc3ccc(C(=O)N4CCCC4)cc3)CC2)n1	-0.3	7.9	1.8	-10.4	-0.2	2.7
Cc1cc(Sc2ncnc(N)c2[N+](=O)[O-])ncn1	101.1*	-9.0	37.0	53.3	-0.2	-40.8
CCn1c(COc2ccc(=O)n(-c3ccccc3)n2)nnc1SCc1cccc(OC)c1	85.3*	4.5	-16.2	29.7	-0.1	-4.5
O=C(NCc1ccccc1)C(c1cccnc1)N(Cc1ccco1)C(=O)c1ccccn1 (stereo unspecified)	7.8	-11.5	-8.0	0.2	-0.7	-3.4
C[C@@H]1CN([C@H](C)CO)C(=O)c2cc(NC(=O)Nc3ccc(C(F)(F)F)cc3)ccc2O[C@H]1CN(C)S(=O)(=O)c1ccc(Cl)cc1	·	·	77.8*	·	·	-6.8
O=C1NC(=O)N(c2ccccc2)C1=O	2.4	8.2	·	-3.1	0.1	-5.6
CCCNC(=O)c1cc(-c2ccco2)on1	-24.4	?	30.6	6.9	16.1*	33.2
CCN(CC)c1ccc(C(=O)OCc2cc(=O)oc3cc(O)ccc23)cc1	-0.1	-6.6	84.2*	11.0	1.4	30.5
CC(NC(=O)COC(=O)c1cc(S(=O)(=O)N2CCOCC2)ccc1F)c1ccccc1 (stereo unspecified)	·	·	5.9	·	·	-6.3
CC(=O)N1CCc2cc(S(=O)(=O)NCCC3=CCCCC3)ccc21	-3.8	6.9	·	-13.9	-10.9	87.5*
COc1ccc(NC(=O)c2cc3c(=O)n(C)c4ccccc4c3n2C)cc1OC	1.6	3.5	12.7	21.1	-0.3	7.3
O=c1nc(N/N=C/C=C/c2ccccc2)cn[nH]1	?	2.2	0.2	-13.0	-0.3	-1.2
COc1ccc2oc(=O)c(C(=O)NC3CCCCCC3)cc2c1	1.2	7.7	·	-15.4	9.9*	·
CN1CCc2nc(SCc3ccc(Cl)cc3)c(C#N)c(-c3cccs3)c2C1	1.9	-2.2	-4.5	58.1*	-0.2	-11.3
COc1cccc(Cn2c(NCc3ccco3)nc3c2c(=O)n(C)c(=O)n3C)c1	-1.6	7.0	-0.2	37.9	-0.2	94.5*
COc1ccccc1NC(=O)CN1CCN(c2ccccc2F)CC1	-1.5	6.0	-2.8	10.4	-0.6	1.1
Cc1ccc(C2C(C(=O)c3cccs3)=C(O)C(=O)N2c2nnc(C)s2)cc1 (stereo unspecified)	-0.8	7.1	-7.7	-12.5	1.3	2.1
CC(=O)Nc1ccc2nc(NC(=O)COc3ccccc3Cl)sc2c1	3.0	5.4	·	-3.1	2.0	·
Cc1ccc(OCCn2c(=S)[nH]c3ccccc32)c(C(C)C)c1	-5.8	-2.8	100.5*	20.6	-1.0	9.0
Cc1c(C(=O)N2CCC(N3CCSCC3)CC2)oc2c(F)cccc12	8.4	-5.7	44.5	-15.0	1.4	-4.1
SMILES	Calb FLC	PolyA inh	CSC inhib	T cruzi repl	HIF act	Beta cell apopt
Cc1ccc(S(=O)(=O)Nc2ccc(NC(=O)Nc3cccc(C(F)(F)F)c3)cc2)cc1	-19.6	26.6	96.1*	-2.9	-37.7	95.8*
COc1ccc(Cl)cc1NCC(=O)Nc1ccc(OC)c(S(=O)(=O)N2CCCCC2)c1	·	·	-5.3	·	·	0.2
Cc1cccc(CN2C(=O)/C(=C\c3ccc(C(=O)NCCN4CCOCC4)cc3)Sc3ccccc32)c1	-5.0	-11.9	-16.4	46.1	0.4	2.6
Clc1ccccc1-c1ncc2ccccn12	9.5	-20.3	-6.5	57.1*	3.0	-1.2
CNC(=O)C1C(=S)NC(N)=C(C#N)C1c1ccccc1 (stereo unspecified)	-7.1	4.9	112.3*	-19.8	-0.3	15.3
COc1ccc(Cl)cc1NC(=S)N(Cc1cccnc1)Cc1ccco1	8.5	-2.9	13.4	66.2*	-0.9	-6.5
CNC(=S)N1N=C(c2ccc(C)cc2)CC1c1ccc(Cl)cc1 (stereo unspecified)	27.0	-9.1	4.7	41.3	0.0	-2.2
Cc1ccc(N=Nc2ccc(O)c3ncccc23)cc1C	9.2	5.8	1.3	65.5*	7.3	-6.4
BrC(=C\c1ccccc1)/C=N/n1cnnc1	86.2*	-5.4	·	50.4	0.1	·
Cc1sc(-c2c(C#N)c(N)nc3c2CCCCCC3)cc1[N+](=O)[O-]	6.5	-0.1	-6.7	14.0	-0.2	3.6
C/C(=N\NC(=O)c1cc(-c2cccc([N+](=O)[O-])c2)n[nH]1)c1ccccc1O	9.9	19.1	79.8*	60.8*	-0.5	·
COCCCn1c(O)c(/C=C2\N=C(C#N)C(=Nc3ccc(C)cc3)O2)sc1=S	2.5	0.6	-2.6	4.9	0.6	-4.5
CCN1CCN(c2cc(C)c3cc(NC(=S)N4CCN(c5ccccc5)CC4)ccc3n2)CC1	-0.1	11.9	41.5	58.0*	1.8	26.9
CC(C)=CCc1c2c(c(O)c3c(=O)c4c(oc13)-c1cc(O)c(O)cc1OC4C=C(C)C)C=CC(C)(C)O2 (stereo unspecified)	88.9*	4.1	-10.2	-8.8	-0.5	71.4
Cc1cc(C(=O)N2CCCC(N3CCN(c4ccccc4C)CC3)C2)n(C)n1 (stereo unspecified)	-9.3	-8.5	2.1	58.6*	0.3	-3.2
O=C(NC1CCCC1)c1cccc(S(=O)(=O)N2CCCC2)c1	·	·	·	·	·	1.4
O=C(Nc1ccncc1)Nc1cccc(C(F)(F)F)c1	-4.1	22.1	-8.7	41.0	0.3	5.2
CCCCn1nc(C(=O)N2CCN(S(=O)(=O)c3ccccc3)CC2)c2ccccc2c1=O	-8.3	-8.3	-17.7	13.6	-0.1	-1.4
O=C(Nc1cc(-c2ccccc2)nn1C1CCCCC1)c1ccc(Cl)cc1	·	·	·	·	·	97.3*
c1ccc(-c2cccc(-c3ccccn3)n2)nc1	100.1*	24.6	107.0*	51.8	211.7*	81.5*
Cc1cc(SCC(=O)N/N=C/c2ccc(O)cc2O)nc2ccccc12	8.4	0.2	133.0*	69.0*	2.1	36.8
Cc1c(CCOC(=O)CC23CC4CC(CC(C4)C2)C3)sc[n+]1CC(=O)c1ccccc1	55.9	-18.4	100.0*	34.9	0.9	26.4
